Results published in PubChem BioAssay.
Activity calls are given as the source filed them.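 Rule for the calls, unless noted: active = NADPH fluorescence slope more negative than the mean of all samples by about 3 SD, 99.7% confidence; inactive = the rest.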

How the values were obtained:
[1] = inhibitors of TNFa-induced NFkB p65 translocation, primary screen, imaging, HUVEC, MLSMR starter and 10KST1 sets (AID 438;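 active = inhibition above 20% together with a positive visual image hit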;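 note: compound added about 3h40 before a 20 min TNFalpha stimulation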;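 for inhibition: signal is the nuclear over cytoplasmic p65 intensity ratio per well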); settings: HUVEC TNFa-induced p65 nuclear translocation; cell count: measured here: nuclei count (cytotoxicity indicator), at 2.08 µM; inhibition: at 2 µM, stronger effect = higher value, 0% TNFa-plus-vehicle, 100% no-TNFa wells
[2] = inhibitors of E-selectin induction by TNFa, primary screen, imaging, HUVEC, immunofluorescence, MLSMR starter and 10KST1 sets (AID 487;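 active = visually confirmed hit in the image check and inhibition above 20%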;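 for inhibition: signal is fraction of cell area covered by stained E-selectin grains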;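 for nuclei count: 100% = median nuclei count of all wells on the same plate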); settings: HUVEC TNFalpha-induced E-selectin immunofluorescence imaging, at 2 µM; inhibition: stronger effect = higher value; nuclei count: measured here: cell number, toxicity
[3] = DUSP6 inhibitors restoring Erk phosphorylation by chemical complementation, primary imaging in DUSP6-transfected HeLa (AID 609;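 active = compounds giving at least 50% inhibition in the cell-based MKP-3 phosphatase rescue imaging test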;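 for inhibition: phospho-Erk level distribution per well compared with pooled transfected vehicle control wells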); settings: HeLa MKP-3 transfected, phospho-Erk imaging KS statistic, at 10 µM, cells stimulated with TPA for 15 min
[4] = molecular target: Dual specificity protein phosphatase 6 (Homo sapiens) (UniProt Q16828); assay: as above; settings: HeLa MKP-3 transfected, phospho-Erk imaging KS statistic; at 10 µM; stronger effect = higher value; cells stimulated with TPA for 15 min
Sequence of Dual specificity protein phosphatase 6 (Homo sapiens) (Q16828 whole entry, looked up): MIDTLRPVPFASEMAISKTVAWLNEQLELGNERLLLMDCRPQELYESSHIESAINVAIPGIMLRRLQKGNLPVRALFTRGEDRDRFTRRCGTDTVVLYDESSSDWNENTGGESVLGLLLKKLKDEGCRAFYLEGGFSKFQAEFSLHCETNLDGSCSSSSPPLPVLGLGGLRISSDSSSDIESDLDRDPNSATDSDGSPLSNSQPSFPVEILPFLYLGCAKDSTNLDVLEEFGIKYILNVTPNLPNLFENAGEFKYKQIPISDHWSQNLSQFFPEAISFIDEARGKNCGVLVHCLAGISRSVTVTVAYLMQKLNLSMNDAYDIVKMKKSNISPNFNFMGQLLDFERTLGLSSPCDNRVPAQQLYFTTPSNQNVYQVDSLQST

[5] = molecular target: Voltage-gated potassium channel subunit beta-2 (Rattus norvegicus) (UniProt P62483); assay: KvBeta enzyme negative modulators, primary screen, biochemical, NADPH fluorescence (AID 622;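 active = fluorescence slope higher than the sample average by over 3 SD, cut at about -0.22 in these data, passing the limit was not always enough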;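 note: slope of raw intensity against log time taken from 70 to 1610 s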); settings: recombinant KvBeta, 4-cyanobenzaldehyde reduction, at 10 µM, stronger effect = higher value
Sequence of Voltage-gated potassium channel subunit beta-2 (Rattus norvegicus) (P62483 whole entry, looked up): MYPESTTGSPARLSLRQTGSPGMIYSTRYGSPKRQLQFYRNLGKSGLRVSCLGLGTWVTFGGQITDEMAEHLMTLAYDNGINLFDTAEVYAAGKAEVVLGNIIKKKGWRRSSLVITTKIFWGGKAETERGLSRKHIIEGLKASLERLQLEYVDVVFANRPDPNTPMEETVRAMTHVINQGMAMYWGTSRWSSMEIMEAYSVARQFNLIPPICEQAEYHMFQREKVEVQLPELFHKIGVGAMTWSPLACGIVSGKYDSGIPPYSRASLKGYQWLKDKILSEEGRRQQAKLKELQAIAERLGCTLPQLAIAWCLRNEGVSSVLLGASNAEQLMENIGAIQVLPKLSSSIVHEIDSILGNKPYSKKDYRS

[6] = molecular target: Voltage-gated potassium channel subunit beta-2 (Rattus norvegicus) (UniProt P62483); assay: KvBeta positive modulators, primary screen, biochemical, NADPH fluorescence (AID 623); settings: Recombinant KvBeta, NADPH fluorescence decrease slope, 10 min; at 10 µM; stronger effect = lower value;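 note: fluorescence intensity change per second fitted from 20 to 320 s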
[7] = molecular target: Muscarinic acetylcholine receptor M4 (Homo sapiens) (UniProt P08173); assay: compounds altering M4/GIRK thallium flux, either direction, primary screen, M4 allosteric agonist project, cell-based, HEK293 M4/GIRK, BTC-AM (AID 625;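 active = fluorescence slope after compound addition differing from the mean of all tested samples at 99.7% confidence, mostly higher but some lower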;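 note: thallium influx through GIRK channels coupled to M4 in HEK293 cells with BTC-AM dye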); settings: at 10 µM, actives lie on both sides
Sequence of Muscarinic acetylcholine receptor M4 (Homo sapiens) (P08173 whole entry, looked up): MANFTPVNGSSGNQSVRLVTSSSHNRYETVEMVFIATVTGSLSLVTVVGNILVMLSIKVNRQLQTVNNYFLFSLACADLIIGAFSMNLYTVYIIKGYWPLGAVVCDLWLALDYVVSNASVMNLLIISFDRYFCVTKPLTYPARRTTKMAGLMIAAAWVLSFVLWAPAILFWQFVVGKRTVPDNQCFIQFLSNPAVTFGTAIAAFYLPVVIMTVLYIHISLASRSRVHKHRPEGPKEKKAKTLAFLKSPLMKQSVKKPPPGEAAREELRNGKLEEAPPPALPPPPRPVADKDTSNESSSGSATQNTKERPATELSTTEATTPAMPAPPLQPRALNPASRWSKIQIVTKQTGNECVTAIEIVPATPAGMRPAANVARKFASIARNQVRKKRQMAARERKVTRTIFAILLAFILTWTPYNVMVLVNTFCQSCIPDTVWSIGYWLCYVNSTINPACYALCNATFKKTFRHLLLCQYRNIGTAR
Method in brief: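 Assay system: HEK293 cells with M4 receptor and GIRK channels / Controls: carbachol and DMSO controls / Schedule: 1 h dye loading, 2 min kinetic read / Technique: kinetic fluorescence with BTC-AM dye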

[8] = inhibitors of larval lipid processing in zebrafish, primary screen, whole organism, PED6 fluorescence, gall bladder and intestine (AID 686;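 active = a full or partial loss of lipid-probe fluorescence in the fish gall bladder, intestine or both, judged by eye; inactive = no fluorescence loss, or compound toxic to the fish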;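 note: larvae 5 to 7 days old with five fish per well; signal comes from phospholipase A2 cleavage of quenched PED6 carried via bile; overnight exposure to compound and PED6 before scoring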); settings: Zebrafish larvae PED6 lipid processing, fluorescence scoring; screened at 20 µM (by protocol)
Method in brief: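 Doses: 20 µM single dose. Test system: live zebrafish larvae aged 5-7 days, whole organism. Quantity: five larvae per well. Measured by: By-eye fluorescence microscopy. Reagent: ingested quenched lipid PED6 at 100 nM. Read-out: visual per-well fluorescence inhibition score. Times: overnight exposure of larvae to compound plus PED6.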

[9] = inhibitors of Chlamydomonas gravitaxis, primary screen, whole organism, Chlamydomonas reinhardtii, WT vs cilia-less mutant, absorbance, 96-well (AID 463189;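 active = inhibition at or above 50% relative to wild type and mutant plate controls; inactive = inhibition below 50%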;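 note: 0% = wild type cc124 cells in DMSO and 100% = ciliumless bld1 mutant cells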); settings: OD600 absorbance, 2 days, at 10 µM, stronger effect = higher value
[10] = measured here: cell density z-score
[11] = measured here: nuclear c-Myc green intensity z-score
[12] = measured here: nuclear pErk red intensity z-score, stronger effect = higher value

Compound | cell count [1] | inhibition [1] | inhibition [2] | nuclei count [2] [%] | z-score [3, 10] | z-score [3, 11] | z-score [3, 12] | inhibition [4] | fluorescence slope [5] | NADPH fluorescence slope [6] | fluorescence slope [7] | outcome [8] | inhibition [9]
CCOC(=O)CCNc1n[nH]c(=O)[nH]c1=O | 611 | 29.6% (active) | -2.5% (inactive) | 107 | 0.833 | 0.318 | -1.89 | 15.5% (inactive) | -0.497 (inactive) | -1.9e-05 (inactive) | 0.00518 (inactive) | inactive | -1.35% (inactive)
C=CCn1c(C2CC(=O)N(c3ccc(C)cc3)C2)nc2ccccc21 (stereo not drawn) | 591 | -13.7% (inactive) | 47.4% (inactive) | 177 | -1.26 | -0.0771 | 0.981 | -2.29% (inactive) | -0.467 (inactive) | -0.00019 (inactive) | 0.00532 (inactive) | inactive | 2% (inactive)
O=C1CCCN1c1ccc(S(=O)(=O)NCc2ccco2)cc1 | 702 | 3.6% (inactive) | -53.1% (inactive) | 180 | 0.977 | -0.343 | 1.6 | 15.9% (inactive) | -0.489 (inactive) | -3.7e-05 (inactive) | 0.00466 (inactive) | inactive | 15.5% (inactive)
COC(=O)/C=c1/s/c(=C(\C#N)C(=O)NCc2ccco2)n(-c2ccccc2)c1=O | 395 | 0.2% (inactive) | -54.5% (inactive) | 129 | -0.296 | -0.55 | -0.453 | 1.48% (inactive) | -0.455 (inactive) | -3.8e-05 (inactive) | 0.00374 (inactive) | inactive | 45.7% (inactive)
Nc1c(C(=O)NCc2ccco2)sc2nc(N3CCOCC3)c3c(c12)CCCC3 | 510 | -3.3% (inactive) | 21.6% (inactive) | 169 | -0.827 | 1.22 | 1.35 | 7.93% (inactive) | -0.0309 (active) | 4.6e-08 (inactive) | 0.00375 (inactive) | inactive | 7.67% (inactive)
O=C(c1ccc2c3c(cccc13)C(=O)N(O)C2=O)N1CCCCC1 | 583 | -6.7% (inactive) | 65.6% (active) | 92.9 | 1.73 | -0.867 | -1.15 | 35.1% (inactive) | -0.426 (inactive) | -3.2e-05 (inactive) | 0.00526 (inactive) | inactive | 35.8% (inactive)
Nc1nnnn1/N=C/c1cccs1 | 656 | -4.7% (inactive) | -50.1% (inactive) | 124 | -0.3 | -1.24 | -0.836 | -8.95% (inactive) | -0.483 (inactive) | -6.6e-05 (inactive) | 0.00656 (inactive) | inactive | 17.8% (inactive)
CCCn1nnc(NC(=O)c2cc(Br)cc(Br)c2OC)n1 | 391 | -1.7% (inactive) | -24.1% (inactive) | 127 | 0.877 | 0.738 | 0.427 | 20.2% (inactive) | -0.463 (inactive) | -0.000102 (inactive) | 0.00469 (inactive) | inactive | 8.4% (inactive)
O=C(OCCN1CCOCC1)c1ccc2c(c1)OCCO2 | 644 | -12.8% (inactive) | 1.7% (inactive) | 180 | 0.036 | 0.0112 | 0.434 | -9.53% (inactive) | -0.473 (inactive) | -6.5e-05 (inactive) | 0.00543 (inactive) | inactive | -3.31% (inactive)
CC1(C)Cc2c(C#N)c(N3CCOCC3)nc(Cc3ccccc3)c2CO1 | 582 | -0.5% (inactive) | -122% (inactive) | 132 | -0.332 | -0.948 | -0.693 | -3.95% (inactive) | -0.445 (inactive) | -5.6e-05 (inactive) | 0.00448 (inactive) | inactive | 17.6% (inactive)
CCOC(=O)C1=C(C)NC(=O)C1CC(=O)Nc1ccccc1 (stereo not drawn) | 377 | -4.8% (inactive) | -73.4% (inactive) | 139 | -0.173 | 0.561 | 0.408 | 3.42% (inactive) | -0.443 (inactive) | -0.000122 (inactive) | 0.00567 (inactive) | inactive | -5.87% (inactive)
CCOC(=O)c1[nH]c2ccccc2c1NC(=O)CN(C)C | 656 | 2.2% (inactive) | -136% (inactive) | 180 | 0.955 | 0.5 | -0.213 | 7.93% (inactive) | -0.476 (inactive) | -4.7e-05 (inactive) | 0.00584 (inactive) | inactive | -6.18% (inactive)
CC1CCN(c2[nH]c(=S)c(C#N)c3c2CCCC3)CC1 | 383 | -5.9% (inactive) | -5.3% (inactive) | 140 | 0.378 | -0.606 | 1.46 | 1.42% (inactive) | -0.469 (inactive) | -0.000131 (inactive) | 0.00501 (inactive) | inactive | 19.3% (inactive)
Cc1ccc(-n2c(SCC(=O)NCc3ccco3)nc3nc4c(cc3c2=O)COC(C)(C)C4)cc1 | 518 | -21.3% (inactive) | 9.1% (inactive) | 176 | 0.611 | -1.97 | 0.29 | 3.97% (inactive) | -0.408 (inactive) | -1.9e-05 (inactive) | 0.00603 (inactive) | inactive | 17% (inactive)
Cc1ccc(-n2ncc3c(NCCCN4CCCC4=O)ncnc32)c(C)c1 | 563 | -12.5% (inactive) | -40.1% (inactive) | 134 | 0.612 | -0.125 | -2.3 | 13.4% (inactive) | -0.358 (inactive) | 1.3e-05 (inactive) | 0.00773 (inactive) | inactive | 0.102% (inactive)
CCOc1ccc(C2=Nn3c(nnc3-c3ccccc3OC)SC2)cc1 | 409 | 35.7% (active) | -453% (inactive) | 82.2 | -1.24 | 0.121 | -0.702 | 4.25% (inactive) | -0.472 (inactive) | -1.9e-05 (inactive) | 0.00485 (inactive) | inactive | -11.5% (inactive)
Oc1oc(-c2ccco2)nc1C=Nc1cccc(Cl)c1 | 562 | 5.6% (inactive) | -19% (inactive) | 131 | -0.184 | -1.01 | 0.105 | -12.6% (inactive) | -0.449 (inactive) | -0.000133 (inactive) | 0.00392 (inactive) | inactive | -1.6% (inactive)
Cc1ccc(-n2ncc3c(NCc4cccnc4)ncnc32)c(C)c1 | 623 | -10.1% (inactive) | 33.3% (inactive) | 103 | -0.852 | 0.459 | 0.734 | 1.42% (inactive) | -0.325 (inactive) | -4.3e-05 (inactive) | 0.00518 (inactive) | inactive | -12.1% (inactive)
C=CCOc1ccc(/C(O)=C2/C(=O)C(=O)N(CCCN3CCOCC3)C2c2ccccc2)cc1 (stereo not drawn) | 400 | -4.5% (inactive) | -152% (inactive) | 142 | 0.832 | -1.64 | 0.377 | 7.73% (inactive) | -0.44 (inactive) | -0.000122 (inactive) | 0.00439 (inactive) | inactive | 3.35% (inactive)
CC(C)OCCCn1c(=N)c(C(N)=S)cc2c(=O)n3ccccc3nc21 | 619 | -7.9% (inactive) | -3% (inactive) | 149 | 1.16 | -1.47 | -1.15 | 17.7% (inactive) | -0.454 (inactive) | -4.1e-05 (inactive) | 0.00453 (inactive) | inactive | 22.8% (inactive)
COC(=O)CCc1c(C)[nH]c(=S)[nH]c1=O | 364 | -0.7% (inactive) | -74.5% (inactive) | 111 | -0.296 | -0.397 | -1.03 | -4.78% (inactive) | -0.521 (inactive) | -2.4e-05 (inactive) | 0.00625 (inactive) | inactive | -5.54% (inactive)
